Assay outcomes: PubChem BioAssay, several laboratories
GRK2 inh: compounds blocking aptamer binding on GRK2 – biochemical, human GRK2, bead flow cytometry, HTS, primary screen; Beta-adrenergic receptor kinase 1 (Homo sapiens), P25098; FAM-aptamer displacement from GRK2; inhibition of aptamer binding, % at 10 µM; 330,000 compounds, 0.59% hits; AID 488847, 2010;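 active = inhibition of aptamer binding above 40%, roughly 3 SD of noise, on plates passing a quality check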;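 note: median bead fluorescence of bound FAM aptamer so fluorescent compounds give negative values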
DNA FID counter: compounds displacing fluorescent DNA intercalator, primary screen, artefact control for HCV NS3 helicase inhibitor project, biochemical, FID fluorescence; DNA fluorescent intercalator displacement; inhibition, % at 7.9 µM; 290,000 compounds, 0.17% hits; AID 1845, 2009; in the data active = inhibition above about 37%;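 note: higher means more ethidium bromide displaced from hairpin DNA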
DAGLB inhibitor: DAGLB lipase inhibitors, primary screen, biochemical, fluorescence, HTS. Diacylglycerol lipase-beta (Homo sapiens), Q8NCG7. AID 504411, 2011. inhibition, % at 5.17 µM. 340,000 compounds, 0.059% hits. HEK293T DAGLB membrane lysate, EnzChek fluorogenic substrate; in the data active = inhibition above about 34%
HCV core dimer: inhibitors of HCV core protein dimerization, primary screen, biochemical, TR-FRET, high-throughput | TR-FRET GST/Flag-core106 dimerization, 1536-well | inhibition, % at 5 µM | 300,000 compounds, 0.33% hits;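 active = inhibition above the mean of all tested compounds plus 3 SD, set per screening campaign, cut at about 45% in these data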
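Assay system: Tagged HCV core106 pair (GST and Flag) | Buffer or medium: KF-containing HEPES buffer, pH 7.45, DTT, CHAPS, BSA | Also added: Eu donor and XL665 acceptor anti-tag antibodies | Dosing: One concentration, 5 µM, in 0.5% DMSO | Timing: 4 h at 22.5 °C | Technique: TR-FRET 671 and 617 nm emission | Repeats: Singlicate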
GPR7 antagonist: GPR7 receptor antagonists, primary screen, cell-based, fluorescence, single concentration. Neuropeptides B/W receptor type 1 (Homo sapiens), P48145. GPR7-expressing cells, fluorescence antagonist assay. inhibition, % at 4.4 µM. 290,000 compounds, 1.1% hits; in the data active = inhibition above about 16%, passing the limit was not always enough;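 note: cells stimulated with the agonist NPW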
Target sequence (P48145 whole entry, looked up): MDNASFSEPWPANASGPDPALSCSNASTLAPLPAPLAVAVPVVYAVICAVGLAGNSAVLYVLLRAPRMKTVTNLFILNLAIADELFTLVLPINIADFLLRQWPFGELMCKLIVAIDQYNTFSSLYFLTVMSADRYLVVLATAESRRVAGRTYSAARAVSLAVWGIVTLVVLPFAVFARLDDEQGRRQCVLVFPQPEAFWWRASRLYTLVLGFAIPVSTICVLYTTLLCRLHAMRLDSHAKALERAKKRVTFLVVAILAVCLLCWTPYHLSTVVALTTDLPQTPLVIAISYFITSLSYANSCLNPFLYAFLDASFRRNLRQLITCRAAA
NS3 helicase inh: inhibitors of HCV NS3 helicase, primary screen, biochemical, Cy5 molecular beacon fluorescence. NS3 helicase DNA unwinding. 290,000 compounds, 0.56% hits. AID 1800, 2009. Hepatitis C virus NS3 helicase. inhibition, % at 10.9 µM;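 active = inhibition above the mean of all tested compounds plus 3 SD, set per campaign, cut at about 35% in these data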
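Control set: DMSO versus 110 µM thioflavine S; Material: NS3 helicase fragment of HCV; Measured by: Cy5 fluorescence at 0 and 60 min, beacon hairpin quenching; Read-out basis: percent inhibition from t60/t0 fluorescence ratio; Times: reaction time 60 min, 25 °C; Repeats: single replicate; Compound dosing: single dose, 10.9 µM nominal final, DMSO 0.8% final.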
Numbers stand for hits; . = inactive; / = no result shown. Hits are enriched below; roughly 2.2% of the tested compounds scored in any of these assays.

SMILES | GRK2 inh | DNA FID counter | DAGLB inhibitor | HCV core dimer | GPR7 antagonist | NS3 helicase inh
Cc1cc(-c2csc(NC(=O)c3ccc(=O)[nH]c3)n2)c(C)n1Cc1ccco1 | . | . | . | 49 | . | .
Cc1nn(C(=O)c2cccc([N+](=O)[O-])c2)c(C)c1Cl | . | . | . | . | . | .
CN1CCN(C(=O)c2ccc(Cl)c(S(=O)(=O)N3CCCCC3)c2)CC1 | . | . | . | . | . | .
Cc1ccc(C)n1-c1ccc(-c2nnco2)cc1 | . | . | . | 67 | . | .
Fc1ccc([C@@H]2CCNC[C@H]2COc2ccc3c(c2)OCO3)cc1 | / | . | . | . | 31.8 | .
CCOc1cc2c3c(c1)C(C)=CC(C)(C)N3C(=O)C2=O | . | . | . | . | . | .
CC(OC(=O)c1ccc(NC(=O)CC#N)cc1)C(=O)Nc1ccc(Oc2ccccc2)cc1 (stereo unspecified) | . | . | . | 47 | . | .
O=C(NNC(=O)c1cccc(-n2cccc2)c1)c1ccccc1 | . | / | . | / | / | /
COc1ccc(CNC(=O)C2CCC(=O)N(C3CCCCCC3)C2)c(OC)c1 (stereo unspecified) | / | / | . | / | / | /
CCN(CC)CCCNc1nc2cc(OC)c(OC)cc2c2nc(-c3ccccc3)nn12 | . | 50.5 | . | . | . | .
CCCCC(=O)Nc1nc2c(OC)cc([N+](=O)[O-])cc2s1 | . | . | . | . | . | .
CCOc1cc(N2CCOCC2)c(OCC)cc1NC(=O)c1cccc(S(=O)(=O)N2CC(C)OC(C)C2)c1 (stereo unspecified) | / | / | . | / | / | /
O=C1CC(NS(=O)(=O)c2cc(F)ccc2F)CN1c1cccc(F)c1 (stereo unspecified) | . | / | . | . | / | /
CCOC(=O)c1cnc2ccc(OCC)cc2c1NCCCN1CCOCC1 | . | 55 | . | . | . | .
Cc1ccc(/C=C/C(=O)N2CCc3ccccc32)o1 | . | . | . | 63 | . | .
Oc1cccc2ccc[n+](CC(O)Cn3c4ccccc4c4ccccc43)c12 (stereo unspecified) | . | 39 | . | . | . | .
N#Cc1c(SCC(=O)Nc2nncs2)sc2c(O)cc(=O)[nH]c12 | 41 | . | . | . | . | .
Cc1ccccc1CSc1nnc(C)c(=O)[nH]1 | . | . | . | . | 17.4 | .
Cc1ccc(CNC(=O)c2ccccc2NC(=O)CN2CC(C)OC(C)C2)cc1 (stereo unspecified) | . | . | . | . | . | .
N#Cc1ccc(C23CC4(C2)[C@H](CN(P(=O)(c2ccccc2)c2ccccc2)[C@@H]4c2ccccc2)C3c2ccc(Cl)nc2)cc1 (stereo partly specified) | . | / | . | 53.4 | / | /
CN1CCC(=O)N(CCOc2ccccc2)CC1 | . | . | . | . | . | .
Cc1ccc(S(=O)c2ccc([N+](=O)[O-])c3nonc23)cc1 (stereo unspecified) | / | / | . | / | / | /
CCCCNC(=S)N1CCN(c2ccc(C(C)=O)cc2)CC1 | . | . | . | . | 18.8 | .
Cc1c2ccccc2cc[n+]1CCCS(=O)(=O)[O-] | . | . | . | . | . | .
O=C(/C=C/c1ccccc1Cl)Nc1ccccc1 | . | . | / | . | . | .
Cc1ccc(C(=O)Nc2nnc(CC(=O)N/N=C/c3ccc(O)c(O)c3)s2)cc1 | 62 | . | . | . | . | .
CC1(C)Cc2c(C#N)c(NCc3ccco3)nc(-c3ccco3)c2CO1 | . | . | . | 51.7 | . | .
O=C(/C=C/Nc1ccc([N+](=O)[O-])cc1)c1ccc(Br)cc1 | 46 | . | . | . | . | .
C[C@H](CO)N1C[C@H](C)[C@H](CN(C)C(=O)c2ccc3ccn(C)c3c2)OCc2cnnn2CCCC1=O | / | / | . | / | / | /
